# Measurements from different studies.
# Each line is one published result; the experiments were not run side by side.
# Target: Ephrin type-B receptor 3 (EPHB3, Homo sapiens, UniProt P54753)
# One construct used (P54753 34-998): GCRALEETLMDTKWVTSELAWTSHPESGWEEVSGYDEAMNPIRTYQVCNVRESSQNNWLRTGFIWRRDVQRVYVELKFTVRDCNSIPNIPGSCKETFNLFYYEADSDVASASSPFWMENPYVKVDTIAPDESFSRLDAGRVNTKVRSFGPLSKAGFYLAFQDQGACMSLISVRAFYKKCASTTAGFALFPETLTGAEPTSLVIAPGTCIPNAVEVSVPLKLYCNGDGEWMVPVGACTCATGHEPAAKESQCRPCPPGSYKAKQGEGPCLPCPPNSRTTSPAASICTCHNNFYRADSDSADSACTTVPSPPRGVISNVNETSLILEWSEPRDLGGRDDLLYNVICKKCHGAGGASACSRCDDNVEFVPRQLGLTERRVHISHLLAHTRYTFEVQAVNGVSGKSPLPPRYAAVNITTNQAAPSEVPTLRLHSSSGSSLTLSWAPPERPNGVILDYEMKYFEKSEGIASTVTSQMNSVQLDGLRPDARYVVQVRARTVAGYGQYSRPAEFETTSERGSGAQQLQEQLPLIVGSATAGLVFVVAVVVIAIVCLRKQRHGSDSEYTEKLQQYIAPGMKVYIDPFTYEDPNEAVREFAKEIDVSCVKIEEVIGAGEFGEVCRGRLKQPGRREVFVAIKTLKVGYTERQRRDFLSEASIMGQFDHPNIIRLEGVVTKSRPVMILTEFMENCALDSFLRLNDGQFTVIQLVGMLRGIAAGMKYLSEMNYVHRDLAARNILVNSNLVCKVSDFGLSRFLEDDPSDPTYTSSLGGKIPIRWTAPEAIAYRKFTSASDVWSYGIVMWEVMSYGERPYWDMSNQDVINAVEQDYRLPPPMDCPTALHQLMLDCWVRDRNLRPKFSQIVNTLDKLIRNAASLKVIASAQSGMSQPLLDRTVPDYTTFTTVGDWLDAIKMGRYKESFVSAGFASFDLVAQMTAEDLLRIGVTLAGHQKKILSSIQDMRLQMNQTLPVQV
SMILES,test,setting,endpoint,value
O=c1[nH]c2ccccc2n1C1CCN(Cc2ccc(-c3[nH]c4cc5ncnc5cc4nc3-c3ccccc3)cc2)CC1,cell-free assay,0.5 µM,remaining signal,104%
COc1cc(Nc2ncc(F)c(Nc3ccc4c(n3)NC(=O)C(C)(C)O4)n2)cc(OC)c1OC,binding,10 µM,inhibition,0%
COc1ncccc1-c1cnn2ccc(N3CCN(C(=O)OC(C)C)CC3)nc12,"binding, competition with immobilised ligand",1 µM,remaining binding,100%
Cc1nn(C)cc1-c1nc2c(N3CCN(Cc4ccc(Cl)cc4)CC3)c(Cl)cnc2[nH]1,"binding, competition with immobilised ligand",1 µM,remaining binding,77%
Cn1cc(-c2cccc(N3CCc4c(sc5c4CC(C)(C)C5)C3=O)c2CO)cc(Nc2ccncn2)c1=O,"enzyme activity, inhibitor",1 µM,inhibition,1%
Cn1cncc1[C@](O)(COc1ccc(C#N)cc1-c1ccc(OC(F)(F)F)cc1)c1ccc(C#N)cc1,"cell-free assay, competition with immobilised ligand",1 µM,remaining binding,100%
CC(C)(C)c1cc(C=C(C#N)C#N)cc(Br)c1O,"enzyme activity, inhibitor",0.5 µM,remaining activity,107%
Cn1cc(-c2cc(F)cc(N3CCn4c(cc5c4CCCC5)C3=O)c2CO)cc(Nc2ccc(N3CCN(C4COC4)CC3)cn2)c1=O,"enzyme activity, inhibitor",0.1 µM,inhibition,7%
N#CC1(c2ccccn2)CCN(Cc2cc(C(=O)O)c(=O)n3ccccc23)CC1,"cell-free assay, competition with immobilised ligand",1 µM,remaining binding,92%
